From ChEMBL document CHEMBL4371014, “Novel Allosteric Ligands of γ-Aminobutyric Acid Transporter 1 (GAT1) by MS Based Screening of Pseudostatic Hydrazone Libraries” (J Med Chem, 2018)
Calls of active or inactive are those of the source. The rule behind the calls is not given here.

Columns and labels:
[1] = target: Sodium- and chloride-dependent GABA transporter 1 (Homo sapiens) (UniProt P30531); experiment: (§1) Non-competitive inhibition of human GAT1 expressed in COS cells assessed as reduction in [2H6]GABA uptake by measuring [2H6]GABA Bmax at 1 uM preincubated for 25 mins followed by [2H6]GABA addition and measured after 4 mins […] (reference value: 79.5 +/- 5 pmol/mg); type: cell-based
[2] = test system: Betaine/GABA transporter BGT1 (Mus musculus); experiment: Inhibition of mouse GAT2 expressed in HEK293 cells assessed as reduction in [3H]GABA uptake at 100 uM preincubated for 25 mins followed by [3H]GABA addition and measured after 10 mins by liquid scintillation counting method relative to control
[3] = target: Sodium- and chloride-dependent GABA transporter 1 (Homo sapiens) (UniProt P30531); experiment: as §1, with “at 10” for “at 1”; type: cell-based
[4] = target: Sodium- and chloride-dependent GABA transporter 1 (Mus musculus) (UniProt P31648); experiment: Inhibition of NO711 binding to mouse GAT1 expressed in HEK293 cell membranes assessed as residual binding at 1 uM preincubated for 4 hrs followed by NO711 addition and measured after 40 mins by LC-ESI-MS/MS analysis relative to control
Summary of the method: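 Single hydrazones formed in situ in the presence of mouse GAT1 from one aldehyde (1.0 µM) and hydrazine (200 µM). Formation ran 4 h, then NO711 MS marker was added for 40 min. Specifically bound NO711 was freed from the target and quantified by LC-ESI-MS/MS. Results are % remaining specific binding, means±SD of four replicates.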

[5] = target: Sodium- and chloride-dependent GABA transporter 1 (Homo sapiens) (UniProt P30531); experiment: Inhibition of human GAT1 expressed in HEK293 cells assessed as reduction in [3H]GABA uptake preincubated for 25 mins followed by [3H]GABA addition and measured after 4 mins by liquid scintillation counting method; type: cell-based
[6] = test system: Slc6a13 GABA transporter mGAT3 (Mus musculus); experiment: Inhibition of mouse GAT3 expressed in HEK293 cells assessed as reduction in [3H]GABA uptake at 100 uM preincubated for 25 mins followed by [3H]GABA addition and measured after 4 mins by liquid scintillation counting method relative to control
[7] = target: T1, GABA transporter 4 (Mus musculus) (UniProt P31650); experiment: Inhibition of mouse GAT4 expressed in HEK293 cells assessed as reduction in [3H]GABA uptake at 100 uM preincubated for 25 mins followed by [3H]GABA addition and measured after 4 mins by liquid scintillation counting method relative to control; type: cell-based
T1 sequence (whole entry): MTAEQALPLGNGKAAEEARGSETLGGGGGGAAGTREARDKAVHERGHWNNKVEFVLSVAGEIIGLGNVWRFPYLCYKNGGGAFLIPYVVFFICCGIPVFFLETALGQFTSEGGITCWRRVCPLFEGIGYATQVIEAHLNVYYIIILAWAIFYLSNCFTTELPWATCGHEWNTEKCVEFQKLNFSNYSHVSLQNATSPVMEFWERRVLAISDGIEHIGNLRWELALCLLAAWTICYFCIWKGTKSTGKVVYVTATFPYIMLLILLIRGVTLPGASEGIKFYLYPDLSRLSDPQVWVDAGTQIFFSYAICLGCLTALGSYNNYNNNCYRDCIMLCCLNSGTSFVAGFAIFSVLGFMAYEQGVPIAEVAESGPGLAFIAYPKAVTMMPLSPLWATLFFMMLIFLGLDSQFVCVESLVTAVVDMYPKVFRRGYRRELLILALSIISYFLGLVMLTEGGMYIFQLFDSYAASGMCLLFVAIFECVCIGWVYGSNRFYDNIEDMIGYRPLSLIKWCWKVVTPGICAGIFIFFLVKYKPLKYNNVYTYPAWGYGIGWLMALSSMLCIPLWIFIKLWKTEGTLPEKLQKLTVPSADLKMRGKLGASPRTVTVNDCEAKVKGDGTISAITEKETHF

[8] = target: Sodium- and chloride-dependent GABA transporter 1 (Mus musculus) (UniProt P31648); experiment: Inhibition of mouse GAT1 expressed in HEK293 cells assessed as reduction in [3H]GABA uptake at 100 uM preincubated for 25 mins followed by [3H]GABA addition and measured after 4 mins by liquid scintillation counting method relative to control; type: cell-based
[9] = target: Sodium- and chloride-dependent GABA transporter 1 (Homo sapiens) (UniProt P30531); settings: 1 uM
[10] = target: Sodium- and chloride-dependent GABA transporter 1 (Homo sapiens) (UniProt P30531); settings: 100 nM

Sodium- and chloride-dependent GABA transporter 1 (Homo sapiens), sequence (P30531 whole entry, looked up): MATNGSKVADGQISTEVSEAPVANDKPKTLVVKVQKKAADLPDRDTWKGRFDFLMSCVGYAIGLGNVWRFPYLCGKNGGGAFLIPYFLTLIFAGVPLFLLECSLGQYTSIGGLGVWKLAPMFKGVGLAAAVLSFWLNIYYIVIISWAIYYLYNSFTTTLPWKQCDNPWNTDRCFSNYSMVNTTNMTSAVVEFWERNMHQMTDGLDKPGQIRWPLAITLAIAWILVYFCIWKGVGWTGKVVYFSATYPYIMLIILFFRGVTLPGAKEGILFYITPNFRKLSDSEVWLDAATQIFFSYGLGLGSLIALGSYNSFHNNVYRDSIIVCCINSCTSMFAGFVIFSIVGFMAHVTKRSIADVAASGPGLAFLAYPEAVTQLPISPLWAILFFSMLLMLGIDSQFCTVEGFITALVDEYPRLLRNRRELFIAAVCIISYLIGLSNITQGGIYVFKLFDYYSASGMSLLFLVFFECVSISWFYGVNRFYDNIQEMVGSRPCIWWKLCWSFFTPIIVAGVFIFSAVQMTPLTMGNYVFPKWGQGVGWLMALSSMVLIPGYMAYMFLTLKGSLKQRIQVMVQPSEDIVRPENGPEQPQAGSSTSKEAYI

Work on `O=C(O)[C@H]1CNC[C@@H](CN/N=C/c2ccc(-c3cccc4ccccc34)o2)C1` (racemic) yielded a Bmax [1] of 48.4 pmol/mg, an inhibition [2] of 64% and a Bmax [3] of 28.3 pmol/mg. For the same compound, the Activity [4] was 16% and the inhibition [5] was “Active”.
Compound `O=C(O)[C@H]1CNC[C@@H](CN/N=C/c2ccc(-c3ccc(C(F)(F)F)cc3Cl)o2)C1` (racemic) has an inhibition [6] of 59%, an inhibition [2] of 65% and an inhibition [7] of 53%. For the same compound, the Activity [4] was 40% and the inhibition [5] was “Active”.
In the case of `O=C(O)[C@H]1CNC[C@@H](CCN/N=C/c2ccc(-c3ccc(C(F)(F)F)cc3Cl)o2)C1` (racemic), the Activity [4] was 47% and the inhibition [5] was “Active”.
With `O=C(O)C1=CCCN(CCON=C(c2ccccc2)c2ccccc2)C1` the inhibition [5] was “Active”.
`O=C(O)[C@H]1CNC[C@@H](CCN/N=C/c2ccc(-c3ccc(Cl)cc3Cl)o2)C1` (racemic) was tested, and the Activity [4] was 41% and the inhibition [5] was “Active”.
`O=C(O)[C@H]1CNC[C@@H](CN/N=C/c2ccc(-c3cc(C(F)(F)F)cc(C(F)(F)F)c3)o2)C1` (racemic) gave an inhibition [6] of 65%, a Bmax [1] of 57.1 pmol/mg and an inhibition [2] of 84%. For the same compound, the inhibition [8] was 50%, the inhibition [7] was 79% and the Bmax [3] was 38.9 pmol/mg. The Activity [4] was 32% and the inhibition [5] was “Active”.
`O=C(O)[C@H]1CNC[C@@H](CN/N=C/c2ccc(-c3cc(C(F)(F)F)ccc3Cl)o2)C1` (racemic) gave an inhibition [6] of 57%, an inhibition [2] of 91% and an inhibition [7] of 57%. The Activity [4] was 38% and the inhibition [5] was “Active”.
In the case of `Cc1ccsc1C(=CCCN1CCC[C@@H](C(=O)O)C1)c1sccc1C`, the Bmax [9] was 81 pmol/mg, the inhibition [5] was “Active” and the Bmax [10] was 79.9 pmol/mg.
With `O=Cc1ccc(-c2cc(C(F)(F)F)ccc2Cl)o1` the Activity [4] was 88%.
Compound `O=C(O)[C@H]1CNC[C@@H](CN/N=C/c2cnc(N3CCCCC3)nc2)C1` (racemic) has an Activity [4] of 69%.
`O=C(O)[C@H]1CNC[C@@H](CN/N=C/c2cnc(-c3cccc4ccccc34)nc2)C1` (racemic) was tested, and the Activity [4] was 61%.
Work on `O=C(O)[C@H]1CNC[C@@H](CCN/N=C/c2ccc(-c3ccc(Cl)cc3F)o2)C1` (racemic) yielded an Activity [4] of 64%.
With `Cn1c(/C=N/NC[C@@H]2CNC[C@H](C(=O)O)C2)ccc1-c1ccc(Cl)cc1` (racemic) the Activity [4] was 87%.
Work on `COc1cccc(F)c1-c1ccccc1C=O` yielded an Activity [4] of 112%.
`O=C(O)[C@H]1CNC[C@@H](CCN/N=C/c2ccc(-c3cc(C(F)(F)F)ccc3Cl)o2)C1` (racemic) gave an Activity [4] of 54%.
Compound `Cn1cnnc1Sc1ccc(/C=N/NCC[C@@H]2CNC[C@H](C(=O)O)C2)o1` (racemic) has an Activity [4] of 73%.
In the case of `Cc1ccc(-c2ccsc2C=O)c(C)c1`, the Activity [4] was 124%.
For `O=C(O)[C@H]1CNC[C@@H](CN/N=C/c2cccc(Oc3ccccc3)c2)C1` (racemic), the Activity [4] was 46%.
`O=C(O)[C@H]1CNC[C@@H](CN/N=C/c2cnc(-c3ccccc3)nc2)C1` (racemic) was tested, and the Activity [4] was 55%.
Work on `O=C(O)[C@H]1CNC[C@@H](CN/N=C/c2ccc(-c3ccccc3Cl)o2)C1` (racemic) yielded an Activity [4] of 48%.
